From ChEMBL document CHEMBL4346686, “Discovery and biological evaluation of novel androgen receptor antagonist for castration-resistant prostate cancer” (Eur J Med Chem, 2019)
Substitutions are numbered along the chain they refer to.

Tests used:
[1] = Cmax in Sprague-Dawley rat at 30 mg/kg, po measured at 0.5 hrs by LC-MS/MS analysis; assay type: ADME, organism-based; design: dose 30 mg/kg, route oral; settings: in vivo
In short: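 Male SD rats (N = 3), single oral 30 mg/kg in PEG200/DMA (9:1, v/v). Blood from retrobulbar vein at 0–24 h; heparinized plasma, protein precipitation with methanol, LC-MS/MS quantitation; parameters by non-compartmental analysis.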

[2] = Toxicity in BALB/c nude mouse xenografted with human VCaP cells assessed as weight loss at 30 mg/kg, po qd administered for 40 days relative to control; assay type: organism-based; settings: in vivo, 960 h
[3] = target: T1, Androgen receptor (Homo sapiens) (UniProt P10275); assay: Potency index, ratio of IC50 for enzalutamide to IC50 for compound for competitive displacement of [3H]R1881 from human AR expressed in LNCaP cells incubated for 24 hrs by scintillation counting method based radioligand competitive binding assay; assay type: cell-based
T1 sequence (whole entry): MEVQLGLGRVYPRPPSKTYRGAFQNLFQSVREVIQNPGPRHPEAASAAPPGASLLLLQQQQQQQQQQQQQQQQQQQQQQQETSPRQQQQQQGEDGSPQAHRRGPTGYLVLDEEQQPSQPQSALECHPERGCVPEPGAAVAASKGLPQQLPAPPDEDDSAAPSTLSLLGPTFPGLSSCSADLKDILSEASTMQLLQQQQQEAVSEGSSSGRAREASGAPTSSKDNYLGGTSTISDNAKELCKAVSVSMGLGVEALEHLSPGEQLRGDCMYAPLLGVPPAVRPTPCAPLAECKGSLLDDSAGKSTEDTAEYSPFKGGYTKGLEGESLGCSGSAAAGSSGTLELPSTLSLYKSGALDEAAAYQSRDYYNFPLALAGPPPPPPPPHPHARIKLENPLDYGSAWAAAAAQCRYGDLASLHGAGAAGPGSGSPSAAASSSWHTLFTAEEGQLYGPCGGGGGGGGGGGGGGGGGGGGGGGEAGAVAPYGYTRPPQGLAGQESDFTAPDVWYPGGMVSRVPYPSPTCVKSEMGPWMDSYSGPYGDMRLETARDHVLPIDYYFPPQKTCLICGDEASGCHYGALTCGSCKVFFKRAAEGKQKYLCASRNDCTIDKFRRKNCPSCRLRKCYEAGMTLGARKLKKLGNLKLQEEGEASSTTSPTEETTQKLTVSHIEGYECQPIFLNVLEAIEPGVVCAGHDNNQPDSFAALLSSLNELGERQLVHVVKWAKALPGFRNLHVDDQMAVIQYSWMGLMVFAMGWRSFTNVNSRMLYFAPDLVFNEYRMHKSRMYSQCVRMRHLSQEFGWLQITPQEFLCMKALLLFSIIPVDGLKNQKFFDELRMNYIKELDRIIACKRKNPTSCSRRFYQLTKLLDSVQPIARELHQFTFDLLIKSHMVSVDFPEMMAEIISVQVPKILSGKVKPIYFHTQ

[4] = system: T2, Androgen receptor (Homo sapiens), P10275 [F877L]; assay: Antagonist activity against human AR F876L mutant expressed in human PC3 cells assessed as inhibition of 1 nM R1881-induced transactivation incubated for 24 hrs by dual luciferase reporter gene assay; assay type: cell-based
T2 sequence (whole entry): T1 sequence (whole entry) with F877L
In short: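 PC-3 cells in DMEM/F12 (1:1) with 5% charcoal-stripped FBS, cotransfected with 50 ng F876L AR plasmid and 50 ng AR luciferase reporter per well. 24 h post-transfection, compound plus 1 nM R1881 for 24 h. Firefly luminescence normalized to Renilla; mean ± SEM, n = 3.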

PC-3 = assay: Antiproliferative activity against human PC3 cells assessed as reduction in cell viability incubated for 6 days by CCK8 assay; assay type: functional, cell-based; settings: PC-3, 144 h
In short: (§1)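 Cells seeded (2×10^4 per well for VCaP, 1–3×10^3 for the others) and compound added after 24 h as a 9-point, 3-fold serial dilution. Exposure 6 days, then CCK-8 for 1–4 h and absorbance at 450 nm. IC50 from curve fit, mean of at least two independent experiments run in duplicate.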

[5] = Antiproliferative activity against human LNCaP-AR cells assessed as reduction in cell viability incubated for 6 days by CCK8 assay; assay type: functional, cell-based; settings: 144 h; in short: as §1
VCaP [6] = assay: Antiproliferative activity against human VCaP cells assessed as reduction in cell viability incubated for 6 days by CCK8 assay; assay type: functional, cell-based; settings: 144 h; in short: as §1
Androgen receptor = target: T3, Androgen receptor (Homo sapiens, UniProt P10275); assay type: cell-based, LNCaP
T3 sequence (P10275 whole entry): T1 sequence (whole entry)

L02 = assay: Antiproliferative activity against human L02 cells assessed as reduction in cell viability incubated for 6 days by CCK8 assay; assay type: cell-based; settings: L02, 144 h; in short: as §1
VCaP [7] = assay: Antitumor activity against human VCaP cells xenografted in BALB/c nude mouse assessed as inhibition of tumor growth at 30 mg/kg, po qd administered for 40 days relative to control; assay type: functional; settings: Mus musculus, VCaP, po, 960 h; read-out: TGI
In short: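 Male BALB/c nude mice, 5 weeks old, s.c. 1 × 10^7 VCaP cells in DMEM/Matrigel (1:1). Castrated under Nembutal at 150–200 mm3 and randomized (n = 8–10). Once tumors regrew to 200–350 mm3, oral 30 mg/kg qd for 40 days. TGI = [1 − (T − T0)/(C − C0)] × 100 from mean tumor volumes on first and last treatment days.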

Cc1ccc(-c2c(C)noc2C)cc1Nc1ccc(C#N)c(Cl)c1
Cmax [1]: 2320 ng/mL | Activity [2]: Non-Toxic | Ratio IC50 [3]: 8 | Activity [4]: Dose-dependent effect | IC50 (PC-3): 23.3 µM | IC50 [5]: 0.43 µM | IC50 (VCaP [6]): 0.7 µM | IC50 (Androgen receptor): 0.641 µM | IC50 (L02): 11.3 µM | inhibition in vivo at 30 mg/kg (VCaP [7]): 44.7%
